In series [1] the target is Heat shock protein beta-1 (Homo sapiens) (UniProt P04792). The series is described as follows: Inhibition of HSP27 in human T98G cells assessed as induction of AR degradation at 25 to 100 nM by Western blot analysis. Format: cell-based. The conditions noted are these: dose 25-100 nM. The essentials: (§1)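 Cells were treated in six-well plates (with or without MG132 where stated), then lysed in RIPA with protease inhibitors. 50 μg protein was run on 10% SDS-PAGE and transferred to PVDF. Membranes were blocked in 5% milk/TBS-T, probed with AR or AR-V7 antibodies overnight at 4 °C, and detected by chemiluminescence. Densitometry was used; n = 3.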
Chain of Heat shock protein beta-1 (Homo sapiens) (P04792 whole entry): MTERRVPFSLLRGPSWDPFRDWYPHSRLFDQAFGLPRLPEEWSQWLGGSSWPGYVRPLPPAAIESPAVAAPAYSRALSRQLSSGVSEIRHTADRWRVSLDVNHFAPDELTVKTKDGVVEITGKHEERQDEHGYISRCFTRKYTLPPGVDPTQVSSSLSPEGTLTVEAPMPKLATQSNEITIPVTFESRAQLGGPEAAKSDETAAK

Series [2] can be described thus: Toxicity in CD1 mouse assessed as decrease in body weight at 80 mg/kg/day, ip administered thrice weekly and measured at day 10. Format: organism-based. The conditions noted are these: in vivo, 72 h, time 3 day. The essentials: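 Male CD-1 mice, four per group, given 80 mg/kg in PBS IP three times weekly; vehicle DMSO. Mice were euthanized when toxicity signs appeared, otherwise at day 10. Body weight was recorded at first and last dosing days. Non-fasted cardiac blood was taken after euthanasia for an automated hematology analyzer.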

Series [3] concerns the target Heat shock protein beta-1 (Homo sapiens) (UniProt P04792). The series is described as follows: Inhibition of HSP27 in human T98G cells assessed as reduction in AR-V7 expression by Western blot analysis. The note with it: dose 25-100 nM. The format is cell-based. The essentials:
as §1
On the technique in general: In western blotting, separated proteins are transferred to a membrane and probed.

For series [4], the system named is T98G. The series is described as follows: Downregulation of NKX3.1 mRNA expression in human T98G cells at 25 nM incubated for 12 hrs by qRT-PCR analysis. Format: functional, cell-based. The method, boiled down:
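T98G and U87 cells, 2 × 10^5 per well, adhered overnight and were treated at 25 nM for 12 h. RNA was extracted with RiboZol and DNase I-treated. AR, PSA and NKX3.1 were measured by real-time PCR, normalized to 18S by 2−ΔΔCt, three replicates per cDNA.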

The target of series [5] is Heat shock protein beta-1 (Homo sapiens) (UniProt P04792). Put plainly: Inhibition of HSP27 in human T98G cells assessed as reduction in wild type AR expression level at 50 to 100 nM in presence of MG132 by Western blot analysis. The format is cell-based. The note with it: dose 50-100 nM. The method, boiled down: as §1
Series [6] shares this target. Put plainly: Inhibition of HSP27 in human T98G cells assessed as downregulation of androgen receptor by Western blot analysis. The format is cell-based. The note with it: dose 25-100 nM. The method, boiled down: as §1
The test system of series [7] is Mus musculus. Put plainly: In vivo inhibition of HSP27 in human U87 cells xenografted in NCR nude mouse assessed as reduction in AR expression level in tumors at 20 mg/kg, ip administered thrice weekly for 14 days by Western blot analysis. The format is functional, organism-based. The conditions noted are these: time 14.0 day. The method, boiled down:
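Tumors from U87 flank xenografts in male nude mice dosed at 20 mg/kg IP or orally three times weekly for 14 days. The two tumors of each mouse were pooled and homogenized in RIPA with protease inhibitors and PMSF. AR was then measured by western blot; n = 4.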
(Xenograft models place foreign cells or tissue in a host animal.)

Calls of active or inactive are those of the source. No cut-off for these calls is given here.

Turning to `COc1ccc(C(=O)Nc2ccc(NS(C)(=O)=O)c(OCc3cc(OC)ccc3OC)c2)cc1`, the inhibition result in series [1], in series [4] and in series [7] was “Active” each time. For the same compound, in series [2], the Activity entry is on record as “Non-Toxic”. The inhibition entry in series [3] and in series [6] was “Dose-dependent effect” throughout. For the same compound, the inhibition result in series [5] is “inactive”.

The values are drawn from ChEMBL document CHEMBL4706680, “Small-Molecule HSP27 Inhibitor Abolishes Androgen Receptors in Glioblastoma” (J Med Chem, 2021).
